Experimental data: ChEMBL document CHEMBL3286164, “Anti-proliferative effect of chalcone derivatives through inactivation of NF-κB in human cancer cells” (Bioorg Med Chem, 2014)

Columns and labels:
MDA-MB-231 = experiment: Antiproliferative activity against human MDA-MB-231 cells by SRB method; assay type: functional
Method in brief: (§1)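 GI50 against human cancer cell lines is the mean of three independent experiments.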

[1] = Antiproliferative activity against human HCT15 cells by SRB method; assay type: functional; conditions: HCT-15; method in brief: as §1
NCI-H23 = experiment: Antiproliferative activity against human NCI-H23 cells by SRB method; assay type: functional; method in brief: as §1
[2] = Inhibition of NF-kappaB in mouse RAW264.7 cells incubated for 2 hrs prior to LPS challenge measured after 16 hrs by SEAP assay; assay type: cell-based
Method in brief: (§2)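 Reporter cells: RAW 264.7 carrying stably integrated pNF-κB-SEAP-NPT, or THP-1 transfected with pNF-κB-SEAP. Cells were pretreated with compound for 2 h, then stimulated with LPS (1 µg/ml) for 16 h. Culture-medium aliquots were heated at 65 °C for 5 min and incubated with 4-methylumbelliferyl phosphate (500 µM) in the dark for 1 h. Fluorescence was read at ex 360/em 449 nm as RFU. IC50 is the mean of three experiments.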

ACHN = experiment: Antiproliferative activity against human ACHN cells by SRB method; assay type: functional; method in brief: as §1
PC-3 = experiment: Antiproliferative activity against human PC3 cells by SRB method; assay type: functional; method in brief: as §1
[3] = Antiproliferative activity against human NUGC3 cells by SRB method; assay type: functional; conditions: NUGC-3; method in brief: as §1
[4] = target: Nuclear factor NF-kappa-B complex (Homo sapiens, UniProt P19838+Q00653+Q04206); experiment: Inhibition of NF-kappaB in human THP1 cells incubated for 2 hrs prior to LPS challenge measured after 16 hrs by SEAP assay; assay type: cell-based, THP-1; method in brief: as §2
Sequence of Nuclear factor NF-kappa-B complex (P19838 1-433 limits assumed): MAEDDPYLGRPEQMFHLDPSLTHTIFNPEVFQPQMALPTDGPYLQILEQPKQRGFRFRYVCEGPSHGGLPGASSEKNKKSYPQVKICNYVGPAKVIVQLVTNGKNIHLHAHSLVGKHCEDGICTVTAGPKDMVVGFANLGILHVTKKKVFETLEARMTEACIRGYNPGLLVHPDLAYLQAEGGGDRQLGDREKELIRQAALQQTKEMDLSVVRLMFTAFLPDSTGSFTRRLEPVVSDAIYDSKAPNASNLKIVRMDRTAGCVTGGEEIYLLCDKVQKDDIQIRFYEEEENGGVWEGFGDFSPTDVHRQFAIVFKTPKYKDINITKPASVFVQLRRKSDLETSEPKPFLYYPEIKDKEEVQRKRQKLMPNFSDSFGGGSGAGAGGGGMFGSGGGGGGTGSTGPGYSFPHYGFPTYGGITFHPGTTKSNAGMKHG
Sequence of Nuclear factor NF-kappa-B complex (Q00653 1-454 limits assumed): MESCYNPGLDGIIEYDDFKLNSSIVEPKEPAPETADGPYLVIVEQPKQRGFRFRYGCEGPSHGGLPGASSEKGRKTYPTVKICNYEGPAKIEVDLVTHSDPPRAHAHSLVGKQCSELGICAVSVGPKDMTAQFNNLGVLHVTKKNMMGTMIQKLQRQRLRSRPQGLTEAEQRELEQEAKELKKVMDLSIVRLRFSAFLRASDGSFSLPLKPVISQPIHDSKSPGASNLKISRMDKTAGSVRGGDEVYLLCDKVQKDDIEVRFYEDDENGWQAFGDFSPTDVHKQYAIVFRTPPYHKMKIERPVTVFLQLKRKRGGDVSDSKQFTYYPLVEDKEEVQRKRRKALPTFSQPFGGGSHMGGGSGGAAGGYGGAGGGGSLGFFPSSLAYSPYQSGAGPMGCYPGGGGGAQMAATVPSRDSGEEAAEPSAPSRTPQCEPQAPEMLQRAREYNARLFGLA
Sequence of Nuclear factor NF-kappa-B complex (Q04206 whole entry): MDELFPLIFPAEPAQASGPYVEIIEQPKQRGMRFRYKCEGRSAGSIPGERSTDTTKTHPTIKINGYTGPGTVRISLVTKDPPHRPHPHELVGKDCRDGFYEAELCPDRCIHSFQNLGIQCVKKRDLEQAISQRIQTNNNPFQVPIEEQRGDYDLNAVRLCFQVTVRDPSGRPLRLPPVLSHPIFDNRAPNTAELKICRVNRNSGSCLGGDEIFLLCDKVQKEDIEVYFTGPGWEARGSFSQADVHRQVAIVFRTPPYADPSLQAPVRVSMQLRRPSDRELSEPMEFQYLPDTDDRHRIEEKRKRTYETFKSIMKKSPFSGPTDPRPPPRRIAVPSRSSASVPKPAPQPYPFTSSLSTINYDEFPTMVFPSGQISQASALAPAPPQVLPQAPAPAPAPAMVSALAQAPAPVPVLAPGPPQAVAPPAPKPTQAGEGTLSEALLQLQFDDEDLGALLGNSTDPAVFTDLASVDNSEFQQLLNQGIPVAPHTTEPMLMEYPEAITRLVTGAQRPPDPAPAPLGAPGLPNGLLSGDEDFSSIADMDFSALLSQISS

Row | SMILES | GI50 (MDA-MB-231) | GI50 (NCI-H23) | IC50 [2] | GI50 (ACHN) | GI50 (PC-3) | IC50 [4] | GI50 [1] | GI50 [3]
1 | O=C(/C=C/c1ccc(O)cc1)c1c(O)cccc1OCC1CCCCC1 | > 30 µM | > 30 µM | – | > 30 µM | > 30 µM | – | > 30 µM | > 30 µM
2 | O=C(/C=C/c1ccc(O)cc1)c1c(O)cccc1OCC1CCCC1 | 3.41 µM | 3.16 µM | – | 3.51 µM | 3.04 µM | 13 µM | 3.41 µM | 2.14 µM
3 | O=C(/C=C/c1ccc(O)cc1)c1c(O)cccc1OCCC1CCCC1 | 3.34 µM | 3.37 µM | – | 3.4 µM | 3.48 µM | 18 µM | 3.31 µM | 3.2 µM
4 | O=C(/C=C/c1ccc(O)cc1)c1c(O)cccc1OCCC1CCCCC1 | > 30 µM | > 30 µM | – | > 30 µM | > 30 µM | > 30 µM | > 30 µM | > 30 µM
5 | O=C(/C=C/c1ccc(O)cc1)c1c(O)cccc1OCC12CC3CC(CC(C3)C1)C2 | > 30 µM | > 30 µM | – | > 30 µM | > 30 µM | > 30 µM | > 30 µM | > 30 µM
6 | CC(C)(C)CCOc1cccc(O)c1C(=O)/C=C/c1ccc(C(=O)O)cc1 | 11.2 µM | 4.77 µM | – | 8.45 µM | 6.5 µM | 2.8 µM | 2.17 µM | 5.44 µM
7 | CC(C)(C)CCOc1cccc(O)c1C(=O)/C=C/c1ccc(S(N)(=O)=O)cc1 | 2.11 µM | 2.95 µM | – | 3.3 µM | 3.25 µM | 1.2 µM | 2.93 µM | 1.17 µM
8 | COc1cccc(OCCC(C)(C)C)c1C(=O)/C=C/c1ccc(O)cc1 | > 30 µM | > 30 µM | – | > 30 µM | > 30 µM | > 30 µM | > 30 µM | > 30 µM
9 | CC(C)(C)CCOc1cccc(O)c1C(=O)CCc1ccc(O)cc1 | > 30 µM | > 30 µM | – | > 30 µM | > 30 µM | > 30 µM | > 30 µM | > 30 µM
10 | COc1cccc2c1C(=O)c1c(O)c3c(c(O)c1C2=O)C[C@@](O)(C(=O)CO)C[C@@H]3O[C@H]1C[C@H](N)[C@H](O)[C@H](C)O1 [DOXORUBICIN] | – | – | – | – | – | – | – | 1 µM

Continued, in another order:

Row | GI50 (MDA-MB-231) | GI50 (NCI-H23) | IC50 [2] | GI50 (ACHN) | GI50 (PC-3) | IC50 [4] | SMILES | GI50 [1] | GI50 [3]
11 | 10.3 µM | 12.1 µM | 10 µM | 11.3 µM | 11.5 µM | – | CC(C)CCOc1cccc(O)c1C(=O)/C=C/c1ccc(O)cc1 | 10.6 µM | 12.4 µM
12 | > 30 µM | > 30 µM | – | > 30 µM | > 30 µM | – | CCCCCCOc1cccc(O)c1C(=O)/C=C/c1ccc(O)cc1 | > 30 µM | > 30 µM
13 | > 30 µM | > 30 µM | – | > 30 µM | > 30 µM | – | O=C(/C=C/c1ccc(O)cc1)c1c(O)cccc1OCc1ccccc1 | > 30 µM | > 30 µM
14 | 3.48 µM | 11.3 µM | – | 3.63 µM | 3.6 µM | 11 µM | CC(C)CCCOc1cccc(O)c1C(=O)/C=C/c1ccc(O)cc1 | 11.6 µM | 3.52 µM
15 | > 30 µM | > 30 µM | – | > 30 µM | > 30 µM | > 30 µM | CCCCOc1cccc(O)c1C(=O)/C=C/c1ccc(O)cc1 | > 30 µM | > 30 µM
16 | 2.38 µM | 3.13 µM | – | 3.14 µM | 3.22 µM | 3 µM | CC(C)(C)CCOc1cccc(O)c1C(=O)/C=C/c1ccc(O)cc1 | 3.43 µM | 3.3 µM
17 | 3.52 µM | 3.22 µM | – | 3.29 µM | 2.97 µM | 8 µM | CC(C)COc1cccc(O)c1C(=O)/C=C/c1ccc(O)cc1 | 2.6 µM | 2.98 µM
18 | 3.13 µM | 3.21 µM | – | 3.37 µM | 3.39 µM | 12 µM | CCC(CC)COc1cccc(O)c1C(=O)/C=C/c1ccc(O)cc1 | 3.42 µM | 1.96 µM
19 | > 30 µM | > 30 µM | – | > 30 µM | > 30 µM | > 30 µM | CC(C)=CCOc1cccc(O)c1C(=O)/C=C/c1ccc(O)cc1 | > 30 µM | > 30 µM
